ChEMBL document CHEMBL1921736, “Evaluation of new chalcone derivatives as polyphenol oxidase inhibitors” (Bioorg Med Chem Lett, 2011)
Activity calls are given as the source filed them. The rule behind the calls is not given here.

Legend:
[1] = Competitive inhibition of diphenolase activity of banana tyrosinase using catechol as substrate by Lineweaver-Burk double reciprocal plot analysis; design: species or system Musa acuminata
Summary of the method: (§1)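 Tyrosinase (PPO) extracted from banana, then purified on a Sepharose 4B-L-tyrosine-p-aminobenzoic acid affinity column; all purification steps at 25 °C. Activity measured with catechol as substrate by following the absorbance increase at 420 nm. Residual activity was followed over a range of inhibitor concentrations, and progress curves were compared with uninhibited enzyme activity.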

[2] = Inhibition of diphenolase activity of banana tyrosinase using catechol as substrate by spectrophotometry; design: species or system Musa acuminata; summary of the method: as §1
Musa acuminata [3] = experiment: Inhibition of diphenolase activity of banana tyrosinase using catechol as substrate at 50 uM by spectrophotometry; summary of the method: as §1
Musa acuminata [4] = experiment: Activation of diphenolase activity of banana tyrosinase using catechol as substrate at 50 uM by spectrophotometry; summary of the method: as §1

| Compound | Ki [1] | IC50 [2] | inhibition (Musa acuminata [3]) | Activity (Musa acuminata [4]) |
| --- | --- | --- | --- | --- |
| COc1ccc(C(=O)/C=C/c2ccc(NC(=O)Nc3ccc(C)cc3)cc2)cc1 | 22 nM | 289 nM |  |  |
| Cc1ccc(/C=C/C(=O)c2ccc(NC(=O)Nc3ccc(C)cc3)cc2)cc1 |  |  | inactive | Active |
| O=C(Nc1ccccc1)Nc1ccc(C(=O)/C=C/c2ccc(Br)cc2)cc1 |  |  | inactive | Active |
| O=C(Nc1ccccc1)Nc1ccc(C(=O)/C=C/c2ccc(Cl)cc2)cc1 |  |  | inactive | Active |
| Cc1ccc(NC(=O)Nc2ccc(/C=C/C(=O)c3ccccc3)cc2)cc1 | 57 nM | 241 nM |  |  |
| Cc1ccc(NC(=O)Nc2ccc(/C=C/C(=O)c3ccc(Cl)cc3)cc2)cc1 | 129 nM | 238 nM |  |  |
| COc1ccc(/C=C/C(=O)c2ccc(NC(=O)Nc3ccccc3)cc2)cc1 |  |  | inactive | Active |
| O=C(Nc1ccc(F)cc1)Nc1ccc(/C=C/C(=O)c2ccccc2)cc1 | 125 nM | 177 nM |  |  |
| COc1cccc(NC(=O)Nc2ccc(/C=C/C(=O)c3ccc(Cl)cc3)cc2)c1 | 59 nM | 152 nM |  |  |
| O=C(Nc1ccc(F)cc1)Nc1ccc(/C=C/C(=O)c2ccc(Cl)cc2)cc1 | 117 nM | 133 nM |  |  |
| Cc1ccc(C(=O)/C=C/c2ccc(NC(=O)Nc3ccc(F)cc3)cc2)cc1 | 59 nM | 217 nM |  |  |
| Cc1ccc(NC(=S)Nc2ccc(C(=O)/C=C/c3ccc(Cl)cc3)cc2)cc1 |  |  | inactive | Active |
| Cc1ccc(NC(=O)Nc2ccc(/C=C/C(=O)c3ccc(C)cc3)cc2)cc1 | 67 nM | 134 nM |  |  |
| COc1ccc(/C=C/C(=O)c2ccc(NC(=O)Nc3ccc(C)cc3)cc2)cc1 |  |  | inactive | Active |
| Cc1ccc(/C=C/C(=O)c2ccc(NC(=O)Nc3ccccc3)cc2)cc1 |  |  | inactive | Active |
| Cc1ccc(NC(=O)Nc2ccc(C(=O)/C=C/c3ccc(Br)cc3)cc2)cc1 |  |  | inactive | Active |
| COc1ccc(/C=C/C(=O)c2ccc(NC(=S)Nc3ccc(C)cc3)cc2)cc1 |  |  | inactive | Active |
| COc1cccc(NC(=O)Nc2ccc(/C=C/C(=O)c3ccccc3)cc2)c1 | 240 nM | 244 nM |  |  |
| O=C(Nc1ccccc1)Nc1ccc(/C=C/C(=O)c2ccccc2)cc1 | 37 nM | 172 nM |  |  |
| Cc1ccc(NC(=O)Nc2ccc(C(=O)/C=C/c3ccc(Cl)cc3)cc2)cc1 |  |  | inactive | Active |
| COc1ccc(/C=C/C(=O)c2ccc(NC(=S)Nc3ccccc3)cc2)cc1 |  |  | inactive | Active |
| O=C(/C=C/c1ccc(Cl)cc1)c1ccc(NC(=S)Nc2ccccc2)cc1 |  |  | inactive | Active |
